Assay results published in ChEMBL document CHEMBL4342524, “Discovery of M-808 as a Highly Potent, Covalent, Small-Molecule Inhibitor of the Menin-MLL Interaction with Strong In Vivo Antitumor Activity” (J Med Chem, 2020).
The source made the active and inactive calls. No cut-off for these calls is given here.

What was measured:
MOLM-13 = assay: Growth inhibition of human MOLM13 cells after 7 days by WST-8 assay; format: functional, cell-based; settings: MOLM-13, 168 h
Procedure, shortened: (§1)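 Cells cultured in IMDM or RPMI 1640 with 10% FBS at 37 °C, 5% CO2. Growth read by WST-8 at 450 nm after at least 1 h with reagent. Signals normalized to untreated cells and IC50 fitted by nonlinear regression; mean and SD from three independent experiments.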

HL-60 = assay: Growth inhibition of human HL60 cells after 7 days by WST-8 assay; format: functional, cell-based; settings: HL-60, 168 h; procedure, shortened: as §1
Menin (Homo sapiens) [1] = target: T1, Menin (Homo sapiens) (UniProt O00255); assay: Covalent binding affinity to human menin assessed as protein-compound complex formation at protein to compound ratio of 1:1.2 after 1 hr by LC-MS analysis relative to control
T1 sequence (whole entry): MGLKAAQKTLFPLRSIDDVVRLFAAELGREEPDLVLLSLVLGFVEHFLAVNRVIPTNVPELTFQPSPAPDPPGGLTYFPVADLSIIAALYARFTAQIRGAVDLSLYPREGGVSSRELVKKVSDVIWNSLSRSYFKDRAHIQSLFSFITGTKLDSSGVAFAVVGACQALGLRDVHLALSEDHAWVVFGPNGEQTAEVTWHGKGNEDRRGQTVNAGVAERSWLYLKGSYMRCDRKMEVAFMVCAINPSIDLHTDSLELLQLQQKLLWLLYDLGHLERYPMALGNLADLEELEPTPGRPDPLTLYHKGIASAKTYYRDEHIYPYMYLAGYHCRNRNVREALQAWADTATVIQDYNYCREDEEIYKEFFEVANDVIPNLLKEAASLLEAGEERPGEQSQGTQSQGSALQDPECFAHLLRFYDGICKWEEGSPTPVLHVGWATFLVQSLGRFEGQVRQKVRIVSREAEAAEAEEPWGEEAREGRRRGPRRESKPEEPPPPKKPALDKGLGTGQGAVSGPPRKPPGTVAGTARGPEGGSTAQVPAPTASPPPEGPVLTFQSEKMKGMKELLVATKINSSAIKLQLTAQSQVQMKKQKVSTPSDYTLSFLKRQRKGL
Procedure, shortened: (§2)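 Diluted to 1 mg/mL, then run on reverse-phase C4 LC with a 5–100% MeCN/0.2% formic acid gradient and Q-TOF MS. Intact masses obtained by maximum-entropy deconvolution.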

Menin (Homo sapiens) [2] = target: T1, Menin (Homo sapiens); assay: Covalent binding affinity to human menin assessed as protein-compound complex formation at protein to compound ratio of 1:1.2 measured after overnight incubation by LC-MS analysis relative to control; procedure, shortened: as §2
Mus musculus [3] = assay: Downregulation of Hoxa9 expression in tumors of CB-17 SCID mouse xenografted with human MV4-11 cells at 10 mg/kg, iv administered as single dose and measured after 24 hrs by RT-qPCR analysis; format: functional, organism-based
Procedure, shortened: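 MV4;11 subcutaneous xenografts in female C.B-17 SCID mice; single IV dose of 10 mg/kg or vehicle. Tumors collected 24 h post-dose, 3 mice per group, snap-frozen and powdered. Total RNA converted to cDNA; HOXA9, MEIS1 and GAPDH measured by TaqMan real-time PCR; relative expression by comparative Ct.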

Mus musculus [4] = assay: Downregulation of MEIS1 expression in tumors of CB-17 SCID mouse xenografted with human MV4-11 cells at 10 mg/kg, iv administered as single dose and measured after 24 hrs by RT-qPCR analysis relative to control; format: functional
Procedure, shortened: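 Female C.B-17 SCID mice bearing subcutaneous MV4;11 flank xenografts were given a single IV dose (vehicle control). Tumors were harvested at 24 h, 3 mice per time point, snap-frozen in liquid N2 and ground. Total RNA was reverse-transcribed, and HOXA9, MEIS1 and GAPDH were measured by TaqMan real-time PCR. Relative expression was calculated by the comparative Ct method.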

[5] = Toxicity in SCID mouse assessed as drug tolerability at 10 mg/kg, iv administered every other day for 1 week; format: organism-based; settings: in vivo, 168 h
[6] = Toxicity in SCID mouse assessed as reduction in body weight at 25 mg/kg, iv administered every other day for 1 week relative to control; format: organism-based; set-up: scale not given: the % may be the effect or the level left; settings: in vivo, 168 h
MV4-11 [7] = assay: Growth inhibition of human MV4-11 cells after 7 days by WST-8 assay; format: functional, cell-based; settings: MV4-11, 168 h; procedure, shortened: as §1
Menin [8] = target: T2, Menin (Homo sapiens, UniProt O00255); assay: Inhibition of fluorescent labeled tracer binding to Menin (unknown origin) after 1 hr by fluorescence polarization competitive binding assay
T2 sequence (O00255 whole entry): T1 sequence (whole entry)
Procedure, shortened: (§3)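 Competitive FP assay: 4 nM menin and 2 nM fluorescein-labeled tracer (final concentrations) in PBS with 100 μg/mL bovine γ-globulin and 0.01% Triton X-100. Compounds added from DMSO at varying concentrations and incubated 1 h at room temperature. IC50 obtained by nonlinear sigmoidal fitting of the FP decrease against total compound concentration.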

[9] = Toxicity in SCID mouse assessed as drug tolerability at 25 mg/kg, iv administered every other day for 1 week; format: organism-based; settings: in vivo, 168 h
Mus musculus [10] = assay: In vivo inhibition of Menin-MLL protein-protein interaction in CB-17 SCID mouse xenografted with human MV4-11 cells assessed as reduction in MEIS1 expression in tumor at 25 mg/kg, iv measured after 6 to 24 hrs by RT-qPCR analysis; format: functional, organism-based
Procedure, shortened: (§4)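 MV4;11 flank xenografts in female C.B-17 SCID mice given a single 25 mg/kg IV dose or vehicle. Tumors harvested at 6, 24 and 48 h, 3 mice per time point, and frozen in liquid N2. RNA extracted; HOXA9 and MEIS1, with GAPDH, quantified by TaqMan qRT-PCR using the comparative Ct method.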

Mus musculus [11] = assay: In vivo inhibition of Menin-MLL protein-protein interaction in CB-17 SCID mouse xenografted with human MV4-11 cells assessed as reduction in HOXA9 expression in tumor at 25 mg/kg, iv measured after 6 to 24 hrs by RT-qPCR analysis; format: functional, organism-based; procedure, shortened: as §4
MV4-11 [12] = assay: Antitumor activity against human MV4-11 cells xenografted in CB-17 SCID mouse assessed as effect on tumor growth at 10 mg/kg, iv administered every other day for 1 week (11 doses); format: functional, organism-based
Procedure, shortened: (§5)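 Female C.B-17 SCID mice inoculated s.c. in the flank with 5 × 10^6 MV4;11 cells in 0.1 mL 1:1 PBS/Matrigel (final Matrigel 5 mg/mL). Dosed IV every other day, 3 times per week, 11 doses in total; vehicle-only control group. Tumor volume by calipers as (A × B²)/2, and body weight, measured 2–3 times weekly during treatment and at least weekly afterward. Toxicity signs monitored.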

MV4-11 [13] = assay: Antitumor activity against human MV4-11 cells xenografted in CB-17 SCID mouse assessed as tumor growth inhibition at 25 mg/kg, iv administered every other day for 1 week (11 doses) and measured on day 35 post treatment relative to control; format: functional; settings: MV4-11, iv, read-out: TGI
MV4-11 [14] = assay: Antitumor activity against human MV4-11 cells xenografted in CB-17 SCID mouse assessed as tumor volume at 25 mg/kg, iv administered every other day for 1 week (11 doses) and measured on day 35 post treatment (reference value: 92 mm3); format: functional
[15] = Toxicity in CB-17 SCID mouse xenografted with human MV4-11 cells assessed as effect on body weight at 10 to 25 mg/kg, iv administered every other day for 1 week (11 doses); format: organism-based; settings: in vivo, 168 h; procedure, shortened: as §5
[16] = Toxicity in CB-17 SCID mouse xenografted with human MV4-11 cells assessed as effect on clinical signs at 10 to 25 mg/kg, iv administered every other day for 1 week (11 doses); format: organism-based; settings: in vivo, 168 h; procedure, shortened: as §5
Menin [17] = target: T2, Menin; assay: Inhibition of menin (unknown origin) by fluorescence polarization assay; procedure, shortened: as §3

| Structure (SMILES) | IC50 (MOLM-13) | IC50 (HL-60) | Activity (Menin (Homo sapiens) [1]) | Activity (Menin (Homo sapiens) [2]) | IC50 (MV4-11 [7]) | further results |
| --- | --- | --- | --- | --- | --- | --- |
| COC(=O)N[C@H]1CCC[C@@H]1[C@](CN1CCC1)(c1cccc(F)c1)C1CCN(CC2CN(c3ccc(S(=O)(=O)C4CN(C(=O)/C=C/CN(C)C)C4)cc3)C2)CC1 | 8 nM | 3000 nM | 75% | 100% |  | Activity (Mus musculus [3]): Active; fold change (FC) (Mus musculus [4]): >2; Activity [5]: Non-Toxic; Activity [6]: > 10% |
| COC(=O)N[C@H]1CCC[C@@H]1[C@](CN1CCC1)(c1cccc(F)c1)C1CCN(CC2CN(c3ccc(S(=O)(=O)C4CN(C(=O)/C=C/CN5CC(F)(F)C5)C4)cc3)C2)CC1 | 15 nM | 2800 nM | 0% | 0% | 4 nM |  |
| COC(=O)N[C@H]1CCC[C@@H]1[C@](CN1CCC1)(c1cccc(F)c1)C1CCN(CC2CN(c3ccc(S(=O)(=O)C4CN(C(=O)/C=C/CN5CCC(F)(F)CC5)C4)cc3)C2)CC1 | 20 nM | 3200 nM | 0% | 0% | 4 nM |  |
| COC(=O)N[C@H]1CCC[C@@H]1[C@](CN1CCC1)(c1cccc(F)c1)C1CCN(CC2CN(c3ccc(S(=O)(=O)C4CN(C(=O)/C=C/CN5CCCC5)C4)cc3)C2)CC1 | 9 nM | 2100 nM | 100% | 100% |  | Activity (Mus musculus [3]): Active; fold change (FC) (Mus musculus [4]): >2; Activity [5]: Non-Toxic; Activity [6]: > 10% |
| COC(=O)N[C@H]1CCC[C@@H]1[C@](CN1CCC1)(c1cccc(F)c1)C1CCN(CC2CN(c3ccc(S(=O)(=O)C4CN(C(=O)/C=C/CN5CCCCC5)C4)cc3)C2)CC1 | 4 nM | 2800 nM | 75% | 100% | 1 nM | IC50 (Menin [8]): 2.6 nM; Activity (Mus musculus [3]): Active; fold change (FC) (Mus musculus [4]): >2; Activity [5]: Non-Toxic; Activity [9]: Non-Toxic; inhibition (Mus musculus [10]): Active; inhibition (Mus musculus [11]): Active; Activity (MV4-11 [12]): inactive; inhibition in vivo at 25 mg/kg (MV4-11 [13]): 97%; Activity (MV4-11 [14]): 59 mm3; Activity [15]: Non-Toxic; Activity [16]: Non-Toxic |
| C=CC(=O)N1CC(S(=O)(=O)c2ccc(N3CC(CN4CCC([C@@](CN5CCC5)(c5cccc(F)c5)[C@H]5CCC[C@@H]5NC(=O)OC)CC4)C3)cc2)C1 | 374 nM | 2600 nM | 50% | 75% | 23 nM |  |
| COC(=O)N[C@H]1CCC[C@@H]1[C@](C#N)(c1cccc(F)c1)C1CCN(CC2CN(c3ccc(S(=O)(=O)C4CN(C(=O)/C=C/CN(C)C)C4)cc3)C2)CC1 | 19 nM | 1500 nM | 95% | 100% | 4 nM | IC50 (Menin [17]): 3.3 nM |
| COC(=O)N[C@H]1CCC[C@@H]1[C@](CN1CCCCC1)(c1cccc(F)c1)C1CCN(CC2CN(c3ccc(S(=O)(=O)C4CN(C(=O)/C=C/CN(C)C)C4)cc3)C2)CC1 | 157 nM | 600 nM |  |  | 40 nM |  |
| COC(=O)N[C@H]1CCC[C@@H]1[C@](CN1CCCC1)(c1cccc(F)c1)C1CCN(CC2CN(c3ccc(S(=O)(=O)C4CN(C(=O)/C=C/CN(C)C)C4)cc3)C2)CC1 | 15 nM | 1400 nM |  |  | 5 nM |  |
| COC(=O)N[C@H]1CCC[C@@H]1[C@](CN1CCC1)(c1cccc(F)c1)C1CCN(CC2CN(c3ccc(S(=O)(=O)C4CN(C(=O)/C=C/CN5CCC(F)CC5)C4)cc3)C2)CC1 | 21 nM | 3600 nM | 20% | 100% | 3 nM |  |

Continued by falling IC50 (MOLM-13), values first:

| IC50 (MOLM-13) | IC50 (HL-60) | Activity (Menin (Homo sapiens) [1]) | Activity (Menin (Homo sapiens) [2]) | IC50 (MV4-11 [7]) | Structure (SMILES) | further results |
| --- | --- | --- | --- | --- | --- | --- |
| 14 nM | 4800 nM |  |  |  | COC(=O)N[C@H]1CCC[C@@H]1[C@](Cn1ccnn1)(c1cccc(F)c1)C1CCN(CC2CN(c3ccc(S(=O)(=O)C4CN(C(=O)/C=C/CN(C)C)C4)cc3)C2)CC1 |  |
| 11 nM | > 10000 nM | 100% | 100% | 2 nM | CCc1nccn1C[C@@](c1cccc(F)c1)(C1CCN(CC2CN(c3ccc(S(=O)(=O)C4CN(C(=O)/C=C/CN(C)C)C4)cc3)C2)CC1)[C@H]1CCC[C@@H]1NC(=O)OC | IC50 (Menin [8]): 1.7 nM |
| 3 nM | 2000 nM | 20% | 75% | 1 nM | COC(=O)N[C@H]1CCC[C@@H]1[C@](CN1CCC1)(c1cccc(F)c1)C1CCN(CC2CN(c3ccc(S(=O)(=O)C4CN(C(=O)/C=C/CN5CC(F)C5)C4)cc3)C2)CC1 |  |
| 3 nM | 2100 nM | 75% | 100% |  | COC(=O)N[C@H]1CCC[C@@H]1[C@](CN1CCC1)(c1cccc(F)c1)C1CCN(CC2CN(c3ccc(S(=O)(=O)C4CN(C(=O)/C=C/CN5CCC5)C4)cc3)C2)CC1 |  |
| 2 nM | 700 nM |  |  | 1.1 nM | COC(=O)N[C@H]1CCC[C@@H]1[C@](CN(C)C)(c1cccc(F)c1)C1CCN(CC2CN(c3ccc(S(=O)(=O)C4CN(C(=O)/C=C/CN(C)C)C4)cc3)C2)CC1 |  |
